Measurements published in ChEMBL document CHEMBL4373710, “DNA Structural Alteration Leading to Antibacterial Properties of 6-Nitroquinoxaline Derivatives” (J Med Chem, 2019).
Values after ≈ are worked out from the molar mass of the structure shown. Active and inactive are the calls of the source. No cut-off for these calls is given here.

What was measured:
Staphylococcus aureus [1] = assay: Antibacterial activity against Staphylococcus aureus MTCC737 measured after 6 hrs by broth microdilution assay; assay type: functional; details: MTCC737, 6 h
Summary of the method: (§1)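 Broth microdilution per CLSI; 5×10^5 cfu/mL bacteria in LB broth; compounds from DMSO stocks, final DMSO under 0.6%, with DMSO control. Plates incubated at the strain's recommended growth temperature and time; growth read as OD600.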

Escherichia coli = assay: Antibacterial activity against Escherichia coli MTCC1916 by broth microdilution assay; assay type: functional; summary of the method: as §1
[2] = test system: Poly(dG-dC)oligonucleotide; assay: Binding affinity to poly(dG-dC) DNA (unknown origin) assessed as change in B-DNA structure by circular dichroism method; assay type: nucleic-acid assay
Summary of the method: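 Poly(dA-dT)·poly(dA-dT) or poly(dG-dC)·poly(dG-dC) held at 10 µM. Titrated with compound from 20 to 60 µM and followed by circular dichroism for change in the B-DNA band and appearance of induced CD.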

DNA [3] = assay: Binding affinity to Staphylococcus aureus DNA assessed as change in B-DNA structure by circular dichroism method; assay type: nucleic-acid assay
Summary of the method: (§2)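 Genomic DNA isolated from overnight cultures of each strain. Titrated with compound from 15 to 60 µM in a 10 mm quartz cuvette. CD spectra recorded from 230 to 500 nm at 100 nm/min; ellipticity followed at 320 nm.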

[4] = test system: Pseudarthrobacter chlorophenolicus; assay: Binding affinity to Arthrobacter chlorophenolicus DNA assessed as change in B-DNA structure by circular dichroism method; summary of the method: as §2
DNA [5] = assay: Binding affinity to Staphylococcus aureus DNA assessed as appearance of induced CD up to 60 uM by circular dichroism method; assay type: nucleic-acid assay; summary of the method: as §2
[6] = test system: Pseudarthrobacter chlorophenolicus; assay: Binding affinity to Arthrobacter chlorophenolicus DNA assessed as appearance of induced CD up to 60 uM by circular dichroism method; summary of the method: as §2
DNA [7] = assay: Binding affinity to Escherichia coli pBR322 DNA assessed as DNA unwinding at 0.5:1 to 1.5:1 compound to DNA ratio by atomic force microscopic analysis; assay type: nucleic-acid assay
Summary of the method: (§3)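 Supercoiled pBR322 plasmid treated with compound at [compound]:[DNA bp] ratios of 0.5:1, 1:1, 1.5:1, 2:1 and 3:1. Imaged by atomic force microscopy, with DNA height measured and compared against untreated plasmid.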

DNA [8] = assay: Binding affinity to Escherichia coli pBR322 DNA assessed as height of DNA at 0.5:1 to 3:1 compound to DNA ratio by atomic force microscopic analysis; assay type: nucleic-acid assay; summary of the method: as §3
DNA [9] = assay: Binding affinity to Escherichia coli pBR322 DNA assessed as transition of local to global DNA at 2:1 to 3:1 compound to DNA ratio by atomic force microscopic analysis; assay type: nucleic-acid assay; summary of the method: as §3
DNA [10] = assay: Inhibition of ethidium bromide binding to Staphylococcus aureus DNA at pH 6 to 8 by fluorescence assay; assay type: nucleic-acid assay
Summary of the method: (§4)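 S. aureus genomic DNA (10 µM) with EtBr (5 µM) in 10 mM NaP pH 7, 10 mM NaCl and 1% DMSO, at 25 and 37 °C. Titrated with compound from 2.5 to 100 µM. Excitation 480 nm, emission scanned 520–700 nm, corrected for inner filter. Stern–Volmer analysis, triplicates. Variants: pH 6–8, or NaCl raised to 50 and 200 mM.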

DNA [11] = assay: Inhibition of ethidium bromide binding to Staphylococcus aureus DNA in presence of 10 to 200 mM NaCl by fluorescence assay; assay type: nucleic-acid assay; summary of the method: as §4
DNA [12] = assay: Induction of DNA condensation in Staphylococcus aureus assessed as nucleoid shrinkage at 10 uM after 1 hr by DAPI staining-based confocal laser scanning fluorescence microscopic analysis; assay type: nucleic-acid assay
Summary of the method: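 S. aureus grown 6 h at 37 °C, washed into PBS and exposed to 10 µM compound or 0.5% DMSO for 1 h at 37 °C with shaking. Fixed in paraformaldehyde for 30 min at 4 °C, then DAPI-stained for 5 min. Nucleoid and cell areas measured from phase contrast/DAPI images; N/C ratio from 35 cells over three independent experiments, mean ± SD.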

Staphylococcus aureus [13] = assay: Inhibition of DNA synthesis in Staphylococcus aureus assessed as reduction in [3H]-thymidine incorporation at 3.5 to 5 uM measured after 30 mins by scintillation counting analysis; assay type: functional, organism-based
Summary of the method: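 Log-phase S. aureus (10^5–10^6 CFU/mL) incubated with 3.5 or 5 µM, then pulsed 30 min with 3H-thymidine (1 µCi/well); cells harvested and counted by liquid scintillation. 5-fluorouracil (2 µM) as positive control.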

HEK293 = assay: Induction of DNA damage in HEK293 cells at 15 uM by TUNEL staining based confocal laser scanning fluorescence microscopic analysis; assay type: cell-based; details: human, hek293, 15 µM
Summary of the method: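 TUNEL in HEK 293 cells treated with 15 µM or 0.5% DMSO control; TdT incorporation of fluorescent nucleotides at strand-break 3′-OH ends, confocal imaging at 60X.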

Staphylococcus aureus [14] = assay: Induction of morphological changes in Staphylococcus aureus assessed as change in microbe length at 5 uM by atomic force microscopic analysis (reference value: 1.37 +/- 0.09 micrometer); assay type: functional
Staphylococcus aureus [15] = assay: Induction of morphological changes in Staphylococcus aureus assessed as changed population at 3.5 uM measured after 2 hrs by flow cytometric analysis (reference value: 5.71%); assay type: functional
Staphylococcus aureus [16] = assay: Induction of morphological changes in Staphylococcus aureus assessed as changed population at 5 uM measured after 2 hrs by flow cytometric analysis (reference value: 5.71%); assay type: functional
Staphylococcus aureus [17] = assay: Induction of morphological changes in Staphylococcus aureus assessed as unchanged population at 5 uM measured after 2 hrs by flow cytometric analysis (reference value: 90.4%); assay type: functional
Staphylococcus aureus [18] = assay: Induction of morphological changes in Staphylococcus aureus assessed as changed population at 7.5 uM measured after 2 hrs by flow cytometric analysis (reference value: 5.71%); assay type: functional
Staphylococcus aureus [19] = assay: Induction of morphological changes in Staphylococcus aureus assessed as increase in changed population measured after 2 hrs by flow cytometric analysis; assay type: functional, organism-based
Staphylococcus aureus [20] = assay: Disruption of cell membrane in Staphylococcus aureus assessed as accumulation of propidium iodide positive cells at 3.5 uM by flow cytometric analysis (reference value: 1.7%); assay type: functional
Staphylococcus aureus [21] = assay: Disruption of cell membrane in Staphylococcus aureus assessed as accumulation of propidium iodide negative cells at 5 uM by flow cytometric analysis (reference value: 98.2%); assay type: functional
Staphylococcus aureus [22] = assay: Disruption of cell membrane in Staphylococcus aureus assessed as accumulation of propidium iodide positive cells at 5 uM by flow cytometric analysis (reference value: 1.7%); assay type: functional
Staphylococcus aureus [23] = assay: Disruption of preformed biofilm in Staphylococcus aureus at MIC measured after 12 hrs by crystal violet staining based light microscopic analysis; assay type: functional, organism-based
Summary of the method: (§5)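 Planktonic cells washed off; 1% crystal violet 10 min, solubilised in 30% acetic acid, A550 read; wells also imaged at 20X by light microscopy.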

Staphylococcus aureus [24] = assay: Disruption of preformed biofilm in Staphylococcus aureus at 4 times MIC measured after 12 hrs by crystal violet staining based light microscopic analysis; assay type: functional; summary of the method: as §5

MIC (Staphylococcus aureus [1]): 1.79 µg/mL (≈ 3.99 µM)
MIC (Escherichia coli): 3.36 µg/mL (≈ 7.49 µM)
Activity [2]: Dose-dependent effect
Activity (DNA [3]): Dose-dependent effect
Activity [4]: Dose-dependent effect
Activity (DNA [5]): Active
Activity [6]: Active
Activity (DNA [7]): Active
Activity (DNA [8]): 0.32 to 1.3 nm
Activity (DNA [9]): Active
inhibition (DNA [10]): Active
inhibition (DNA [11]): Active
Activity (DNA [12]): Active
SMILES: CN(C)CCCNc1nc2cc([N+](=O)[O-])ccc2nc1NCc1ccc(C(F)(F)F)cc1
inhibition (Staphylococcus aureus [13]): Active
Activity (HEK293): Toxic
Activity (Staphylococcus aureus [14]): 2.36 um
Activity (Staphylococcus aureus [15]): 10.2%
Activity (Staphylococcus aureus [16]): 14.6%
Activity (Staphylococcus aureus [17]): 82.4%
Activity (Staphylococcus aureus [18]): 16.4%
Activity (Staphylococcus aureus [19]): Dose-dependent effect
Activity (Staphylococcus aureus [20]): 7.96%
Activity (Staphylococcus aureus [21]): 79%
Activity (Staphylococcus aureus [22]): 20.4%
Activity (Staphylococcus aureus [23]): Active
Activity (Staphylococcus aureus [24]): 100%
